Measured values from different studies.
Compare with care: the assays were run in different laboratories. Values after ≈ are worked out from the molar mass of the structure shown.
Organism: Enterococcus faecalis

| SMILES | assay | test system | setting | measurement | result |
| --- | --- | --- | --- | --- | --- |
| CC(C)CCCCCCCCCCCCCCc1cc(O)cc(O)c1 | microbial growth | ATCC29212 |  | IC50 | 16.9 µM |
| CCCCCCCCCCCCCCCC(=O)NS(=O)(=O)Oc1ccc(Cl)c(Cl)c1 | microbial growth, broth dilution | ATCC33186 |  | MIC | 0.8 µg/mL (≈ 1.66 µM) |
| CC1(C)S[C@@H]2[C@H](NC(=O)[C@H](N)c3ccccc3)C(=O)N2[C@H]1C(=O)O | microbial growth, well diffusion | ATCC29212 | 60000 µg/mL | inhibition zone | 26 mm |
| CC(C)CCCCCCCCCCCCCCCc1cc(O)cc(O)c1 | microbial growth | ATCC29212 |  | IC50 | 15.3 µM |
| CC(C)(O/N=C(\C(=O)N[C@@H]1C(=O)N2C(C(=O)[O-])=C(C[n+]3ccccc3)CS[C@H]12)c1csc(N)n1)C(=O)O | microbial killing |  | drug-resistant strain, clinical isolate | MBC | > 128 µg/mL |
| CCCCCCCCCCCCCCCC(=O)NS(=O)(=O)OC1CCN(C(=O)OC(C)(C)C)CC1 | microbial growth, broth dilution | ATCC33186 |  | MIC | 25 µg/mL (≈ 48.2 µM) |
| CCCCCCCCCCCC(=O)NP(=O)(O)O | microbial growth | ATCC33186 |  | MIC | 200 µg/mL (≈ 716 µM) |
| ONCc1cc(F)cc(F)c1 | microbial growth | ATCC19433 | 8 h | MIC50 | < 80 µg/mL |
| O=C(CCCCCCCCCCOc1ccccc1)NP(=O)(O)O | microbial growth | ATCC33186 |  | MIC | 100 µg/mL (≈ 280 µM) |
| CC1(C)S[C@@H]2[C@H](NC(=O)COc3ccccc3)C(=O)N2[C@H]1C(=O)O | microbial killing |  | drug-resistant strain, clinical isolate | MBC | > 128 µg/mL |
| COc1ccc(OS(=O)(=O)NC(=O)CCCCc2ccccc2)cc1 | microbial growth | ATCC33186 |  | MIC | > 200 µg/mL |
| CC(C)CCCCCCCCCCCCc1cc(O)cc(O)c1 | microbial growth | ATCC29212 |  | IC50 | 81.1 µM |
| CCCCCCCC(=O)CP(=O)(O)O | microbial growth | ATCC33186 |  | MIC | > 200 µg/mL |
| CCCCCCCCCCCCCCCC(=O)NS(=O)(=O)Oc1ccc(C)cc1 | microbial growth, broth dilution | ATCC33186 |  | MIC | 12.5 µg/mL (≈ 29.4 µM) |
